According to ChEMBL document CHEMBL4373647, “Design, synthesis, and antimicrobial evaluation of 1,4-dihydroindeno[1,2-c]pyrazole tethered carbohydrazide hybrids: exploring their in silico ADMET, ergosterol inhibition and ROS inducing potential” (Medchemcomm, 2019):
Values after ≈ are worked out from the molar mass of the structure shown. Active and inactive are the calls of the source. The rule behind the calls is not given here.

Assays:
Candida albicans [1] = test: Ratio of MFC to MIC against Candida albicans MTCC 4748; type: functional
Summary of the method: (§1)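 MIC by agar well diffusion: Candida lawns on Mueller-Hinton agar, wells loaded with compound in 10% DMSO (125–0.97 µg/mL), 24 h at 37 °C, lowest concentration giving an inhibition zone. MFC: compound in Mueller-Hinton broth (125–0.97 µg/mL) with yeast, 24 h at 37 °C, 10 µL plated on agar, lowest killing concentration after 24 h. Ratio is MFC/MIC.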

Candida albicans [2] = test: Antifungal activity against Candida albicans MTCC 4748 assessed as inhibition of fungal growth incubated for 24 hrs by agar well diffusion method; type: functional; conditions: MTCC 4748, 24 h
Summary of the method: (§2)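 Candida strains from MTCC, pre-cultured and spread on Mueller Hinton agar. Wells received compound dissolved in 10% DMSO, 125–0.97 µg/mL; miconazole standard over the same range, DMSO negative control. After 24 h at 37 °C, MIC was read as the lowest concentration giving an inhibition zone. Duplicate experiments, means given.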

Candida albicans [3] = test: Antifungal activity against Candida albicans MTCC 7315 assessed as inhibition of fungal growth incubated for 24 hrs by agar well diffusion method; type: functional; conditions: MTCC 7315, 24 h; summary of the method: as §2
Candida albicans [4] = test: Fungicidal activity against Candida albicans MTCC 1637 assessed as fungal killing incubated for 24 hrs; type: functional; conditions: MTCC 1637, 24 h
Summary of the method: (§3)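 Compound at 125–0.97 µg/mL in Mueller Hinton broth in microcentrifuge tubes, each Candida strain added, held 24 h at 37 °C. 10 µL of the treated suspension plated on Mueller Hinton agar and incubated a further 24 h at 37 °C. MFC is the lowest concentration that kills the strain. Duplicates, means reported.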

Staphylococcus aureus [5] = test: Antibacterial activity against Staphylococcus aureus MTCC 96 assessed as inhibition of bacterial growth incubated for 24 hrs by agar well diffusion method; type: functional
Summary of the method: (§4)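 Strains from MTCC; inoculum at 0.5 McFarland spread on Mueller-Hinton agar; 6 mm wells loaded with compound over 125–0.97 µg/mL; ciprofloxacin positive control (same range), DMSO negative control. Plates held 24 h at 37 °C; MIC taken as lowest concentration giving a clear inhibition zone. Triplicate runs, mean MIC reported.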

MRC5 = test: Cytotoxicity against human MRC5 cells incubated for 48 hrs by MTT assay; type: cell-based; conditions: MRC5, 48 h
Summary of the method: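 Normal human lung MRC5 cells grown 24 h in 96-well plates, then exposed to a range of compound concentrations for 48 h. MTT (250 µg/mL) added for 2 h, medium replaced by DMSO, absorbance read at 570 nm. Miconazole positive control, DMSO negative control. Triplicates, mean ± S.D.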

Candida albicans [6] = test: Ratio of MFC to MIC against Candida albicans MTCC 3018; type: functional; summary of the method: as §1
Nakaseomyces glabratus [7] = test: Fungicidal activity against Candida glabrata MTCC 3019 assessed as fungal killing incubated for 24 hrs; type: functional; conditions: MTCC 3019, 24 h; summary of the method: as §3
Pseudomonas aeruginosa = test: Antibacterial activity against Pseudomonas aeruginosa MTCC 2453 assessed as inhibition of bacterial growth incubated for 24 hrs by agar well diffusion method; type: functional; summary of the method: as §4
Candida albicans [8] = test: Antifungal activity against Candida albicans MTCC 1637 assessed as inhibition of fungal growth incubated for 24 hrs by agar well diffusion method; type: functional; conditions: MTCC 1637, 24 h; summary of the method: as §2
Candida parapsilosis [9] = test: Fungicidal activity against Candida parapsilosis MTCC 1744 assessed as fungal killing incubated for 24 hrs; type: functional; conditions: Lodderomyces parapsilosis, MTCC 1744, 24 h; summary of the method: as §3
Escherichia coli = test: Antibacterial activity against Escherichia coli MTCC 739 assessed as inhibition of bacterial growth incubated for 24 hrs by agar well diffusion method; type: functional; summary of the method: as §4
Pichia kudriavzevii [10] = test: Antifungal activity against Candida krusei MTCC 3020 assessed as inhibition of fungal growth incubated for 24 hrs by agar well diffusion method; type: functional; conditions: MTCC 3020, 24 h; summary of the method: as §2
Pichia sporocuriosa [11] = test: Fungicidal activity against Issatchenkia hanoiensis MTCC 4755 assessed as fungal killing incubated for 24 hrs; type: functional; conditions: MTCC 4755, 24 h; summary of the method: as §3
Candida albicans [12] = test: Ratio of MFC to MIC against Candida albicans MTCC 183; type: functional
Candida albicans [13] = test: Antifungal activity against Candida albicans MTCC 3018 assessed as inhibition of fungal growth incubated for 24 hrs by agar well diffusion method; type: functional; conditions: MTCC 3018, 24 h; summary of the method: as §2
Candida albicans [14] = test: Fungicidal activity against Candida albicans MTCC 4748 assessed as fungal killing incubated for 24 hrs; type: functional; conditions: MTCC 4748, 24 h; summary of the method: as §3
Pichia sporocuriosa [15] = test: Ratio of MFC to MIC against Issatchenkia hanoiensis MTCC 4755; type: functional; summary of the method: as §1
Candida albicans [16] = test: Ratio of MFC to MIC against Candida albicans MTCC 1637; type: functional
Staphylococcus aureus [17] = test: Antibacterial activity against Staphylococcus aureus MLS-16 MTCC 2940 assessed as inhibition of bacterial growth incubated for 24 hrs by agar well diffusion method; type: functional; summary of the method: as §4
Candida albicans [18] = test: Fungicidal activity against Candida albicans MTCC 3018 assessed as fungal killing incubated for 24 hrs; type: functional; conditions: MTCC 3018, 24 h; summary of the method: as §3
Candida albicans [19] = test: Fungicidal activity against Candida albicans MTCC 183 assessed as fungal killing incubated for 24 hrs; type: functional; conditions: MTCC 183, 24 h; summary of the method: as §3
Bacillus subtilis = test: Antibacterial activity against Bacillus subtilis MTCC 121 assessed as inhibition of bacterial growth incubated for 24 hrs by agar well diffusion method; type: functional; summary of the method: as §4
Candida albicans [20] = test: Antifungal activity against Candida albicans MTCC 183 assessed as inhibition of fungal growth incubated for 24 hrs by agar well diffusion method; type: functional; conditions: MTCC 183, 24 h; summary of the method: as §2
Pichia kudriavzevii [21] = test: Ratio of MFC to MIC against Candida krusei MTCC 3020; type: functional; summary of the method: as §1
Pichia sporocuriosa [22] = test: Antifungal activity against Issatchenkia hanoiensis MTCC 4755 assessed as inhibition of fungal growth incubated for 24 hrs by agar well diffusion method; type: functional; conditions: MTCC 4755, 24 h; summary of the method: as §2
Nakaseomyces glabratus [23] = test: Antifungal activity against Candida glabrata MTCC 3019 assessed as inhibition of fungal growth incubated for 24 hrs by agar well diffusion method; type: functional; conditions: MTCC 3019, 24 h; summary of the method: as §2
Candida albicans [24] = test: Antifungal activity against Candida albicans MTCC 227 assessed as inhibition of fungal growth incubated for 24 hrs by agar well diffusion method; type: functional; conditions: MTCC 227, 24 h; summary of the method: as §2
Candida albicans [25] = test: Ratio of MFC to MIC against Candida albicans MTCC 227; type: functional; summary of the method: as §1
Candida albicans [26] = test: Fungicidal activity against Candida albicans MTCC 7315 assessed as fungal killing incubated for 24 hrs; type: functional; conditions: MTCC 7315, 24 h; summary of the method: as §3
Candida albicans [27] = test: Ratio of MFC to MIC against Candida albicans MTCC 7315; type: functional; summary of the method: as §1
Candida parapsilosis [28] = test: Ratio of MFC to MIC against Candida parapsilosis MTCC 1744; type: functional; summary of the method: as §1
Nakaseomyces glabratus [29] = test: Ratio of MFC to MIC against Candida glabrata MTCC 3019; type: functional; summary of the method: as §1
Micrococcus luteus = test: Antibacterial activity against Micrococcus luteus MTCC 2470 assessed as inhibition of bacterial growth incubated for 24 hrs by agar well diffusion method; type: functional; summary of the method: as §4
[30] = molecular target: Lanosterol 14-alpha demethylase (Candida albicans (strain SC5314 / ATCC MYA-2876) (Yeast), UniProt P10613); test: Inhibition of CYP51 in Candida albicans MTCC 3017 assessed as reduction in ergosterol level incubated for 20 hrs by UV-visible spectrophotometry analysis
Summary of the method: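 Modified Breivik–Owades sterol method: Mueller Hinton broth with compound at 0, 2, 4, 8, 16 µg/mL, inoculated with single Candida colonies, shaken at 200 rpm for 20 h at 30 °C. Pellets washed and weighed, saponified in 25% alcoholic KOH for 70 min at 90 °C, sterols extracted into n-heptane, diluted 1:5 in ethanol and scanned at 230–310 nm. Triplicates.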

Raoultella planticola = test: Antibacterial activity against Klebsiella planticola MTCC 530 assessed as inhibition of bacterial growth incubated for 24 hrs by agar well diffusion method; type: functional; summary of the method: as §4
Candida albicans [31] = test: Fungicidal activity against Candida albicans MTCC 227 assessed as fungal killing incubated for 24 hrs; type: functional; conditions: MTCC 227, 24 h; summary of the method: as §3
Candida parapsilosis [32] = test: Antifungal activity against Candida parapsilosis MTCC 1744 assessed as inhibition of fungal growth incubated for 24 hrs by agar well diffusion method; type: functional; conditions: Lodderomyces parapsilosis, MTCC 1744, 24 h; summary of the method: as §2
Candida albicans [33] = test: Induction of ROS generation in Candida albicans MTCC 3017 assessed as accumulation of intracellular ROS level by measuring fluorescence intensity at 5 to 25 ug/ml after 24 hrs by DCFH-DA probe based fluorimetric assay; type: functional, organism-based
Summary of the method: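 C. albicans MTCC 3017 biofilms grown 24 h at 37 °C in 96-well plates, then treated 24 h with compound at 0, 5, 10, 15, 20, 25 µg/mL; untreated cells served as control. Cells then loaded with 10 µM DCFH-DA for 24 h in the dark, and fluorescence read at 485 nm excitation and 535 nm emission. Triplicates.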

Pichia kudriavzevii [34] = test: Fungicidal activity against Candida krusei MTCC 3020 assessed as fungal killing incubated for 24 hrs; type: functional; conditions: MTCC 3020, 24 h; summary of the method: as §3
Candida albicans [35] = test: Antifungal activity against Candida albicans MTCC 3017 assessed as inhibition of fungal growth incubated for 24 hrs by agar well diffusion method; type: functional; conditions: MTCC 3017, 24 h; summary of the method: as §2

Chain of Lanosterol 14-alpha demethylase (P10613 whole entry): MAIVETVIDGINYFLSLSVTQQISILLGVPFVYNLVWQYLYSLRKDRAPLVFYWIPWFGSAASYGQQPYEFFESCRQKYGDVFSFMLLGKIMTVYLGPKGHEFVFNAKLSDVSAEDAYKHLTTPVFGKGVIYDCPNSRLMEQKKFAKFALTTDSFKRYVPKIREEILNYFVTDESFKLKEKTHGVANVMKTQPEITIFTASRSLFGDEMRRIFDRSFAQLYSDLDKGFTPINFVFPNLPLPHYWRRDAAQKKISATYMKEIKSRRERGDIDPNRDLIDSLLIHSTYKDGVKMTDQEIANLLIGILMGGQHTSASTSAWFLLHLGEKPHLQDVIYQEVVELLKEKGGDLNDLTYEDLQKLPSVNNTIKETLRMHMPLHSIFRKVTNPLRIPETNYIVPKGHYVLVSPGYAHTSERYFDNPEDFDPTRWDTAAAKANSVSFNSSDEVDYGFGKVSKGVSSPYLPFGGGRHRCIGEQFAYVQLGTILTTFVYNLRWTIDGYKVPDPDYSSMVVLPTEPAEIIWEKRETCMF

Molecule `Clc1ccc(COC(Cn2ccnc2)c2ccc(Cl)cc2Cl)c(Cl)c1` (stereo unspecified) [MICONAZOLE] has a Ratio (Candida albicans [1]) of 2, an MIC (Candida albicans [2]) of 3.9 µg/mL (≈ 9.37 µM) and an MIC (Candida albicans [3]) of 3.9 µg/mL (≈ 9.37 µM). The MFC (Candida albicans [4]) was 7.8 µg/mL (≈ 18.7 µM), the MIC (Staphylococcus aureus [5]) was “inactive” and the IC50 (MRC5) was 61.7 µg/mL (≈ 148 µM). The Ratio (Candida albicans [6]) was 2, the MFC (Nakaseomyces glabratus [7]) was 7.8 µg/mL (≈ 18.7 µM) and the MIC (Pseudomonas aeruginosa) was “inactive”. For the same molecule, the MIC (Candida albicans [8]) was 3.9 µg/mL (≈ 9.37 µM), the MFC (Candida parapsilosis [9]) was 7.8 µg/mL (≈ 18.7 µM) and the MIC (Escherichia coli) was “inactive”. The MIC (Pichia kudriavzevii [10]) was 3.9 µg/mL (≈ 9.37 µM), the MFC (Pichia sporocuriosa [11]) was 7.8 µg/mL (≈ 18.7 µM) and the Ratio (Candida albicans [12]) was 2. The MIC (Candida albicans [13]) was 3.9 µg/mL (≈ 9.37 µM), the MFC (Candida albicans [14]) was 7.8 µg/mL (≈ 18.7 µM) and the Ratio (Pichia sporocuriosa [15]) was 2. The Ratio (Candida albicans [16]) was 2, the MIC (Staphylococcus aureus [17]) was “inactive” and the MFC (Candida albicans [18]) was 7.8 µg/mL (≈ 18.7 µM). For the same molecule, the MFC (Candida albicans [19]) was 7.8 µg/mL (≈ 18.7 µM), the MIC (Bacillus subtilis) was “inactive” and the MIC (Candida albicans [20]) was 3.9 µg/mL (≈ 9.37 µM). It also gave a Ratio (Pichia kudriavzevii [21]) of 2, an MIC (Pichia sporocuriosa [22]) of 3.9 µg/mL (≈ 9.37 µM) and an MIC (Nakaseomyces glabratus [23]) of 3.9 µg/mL (≈ 9.37 µM). For the same molecule, the MIC (Candida albicans [24]) was 3.9 µg/mL (≈ 9.37 µM), the Ratio (Candida albicans [25]) was 2 and the MFC (Candida albicans [26]) was 7.8 µg/mL (≈ 18.7 µM). It also gave a Ratio (Candida albicans [27]) of 2, a Ratio (Candida parapsilosis [28]) of 2 and a Ratio (Nakaseomyces glabratus [29]) of 2. The MIC (Micrococcus luteus) was “inactive”, the “inhibition (INH)” value [30] was “Dose-dependent effect” and the MIC (Raoultella planticola) was “inactive”. The MFC (Candida albicans [31]) was 7.8 µg/mL (≈ 18.7 µM), the MIC (Candida parapsilosis [32]) was 3.9 µg/mL (≈ 9.37 µM) and the Activity (Candida albicans [33]) was “Active”. For the same molecule, the MFC (Pichia kudriavzevii [34]) was 7.8 µg/mL (≈ 18.7 µM) and the MIC (Candida albicans [35]) was 3.9 µg/mL (≈ 9.37 µM).
